Test results published in PubChem BioAssay.
The source made the active and inactive calls.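 How the source made its calls, unless noted: active means viability at or under a set limit in both replicates, limit being median viability minus 3 SD (cut at about 48% in these data, passing the limit was not always enough); inconclusive means at or under the limit in just one replicate; inactive means at or above the limit in both replicates.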

How the values were obtained:
[1] = reducers of endogenous Her2 protein level, primary screen, SKBR3 breast tumor cells, AlphaScreen, ATP viability (AID 461;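 active means Her2 level under about 52% in both replicate screens, with viability over 70% of control, limit read from the data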;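 on Her2 level: lower value means less Her2 protein in the cells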;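 on viability: percent of carrier control wells set as 100% viability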); conditions: 18-24 h, measured here: SKBR3 viability, ATP luminescence, at 10 µM
[2] = biological target: Receptor tyrosine-protein kinase erbB-2 (Homo sapiens) (UniProt P04626); assay: as above; conditions: 18-24 h, at 10 µM, stronger effect = lower value
Chain of Receptor tyrosine-protein kinase erbB-2 (Homo sapiens) (P04626 whole entry, looked up): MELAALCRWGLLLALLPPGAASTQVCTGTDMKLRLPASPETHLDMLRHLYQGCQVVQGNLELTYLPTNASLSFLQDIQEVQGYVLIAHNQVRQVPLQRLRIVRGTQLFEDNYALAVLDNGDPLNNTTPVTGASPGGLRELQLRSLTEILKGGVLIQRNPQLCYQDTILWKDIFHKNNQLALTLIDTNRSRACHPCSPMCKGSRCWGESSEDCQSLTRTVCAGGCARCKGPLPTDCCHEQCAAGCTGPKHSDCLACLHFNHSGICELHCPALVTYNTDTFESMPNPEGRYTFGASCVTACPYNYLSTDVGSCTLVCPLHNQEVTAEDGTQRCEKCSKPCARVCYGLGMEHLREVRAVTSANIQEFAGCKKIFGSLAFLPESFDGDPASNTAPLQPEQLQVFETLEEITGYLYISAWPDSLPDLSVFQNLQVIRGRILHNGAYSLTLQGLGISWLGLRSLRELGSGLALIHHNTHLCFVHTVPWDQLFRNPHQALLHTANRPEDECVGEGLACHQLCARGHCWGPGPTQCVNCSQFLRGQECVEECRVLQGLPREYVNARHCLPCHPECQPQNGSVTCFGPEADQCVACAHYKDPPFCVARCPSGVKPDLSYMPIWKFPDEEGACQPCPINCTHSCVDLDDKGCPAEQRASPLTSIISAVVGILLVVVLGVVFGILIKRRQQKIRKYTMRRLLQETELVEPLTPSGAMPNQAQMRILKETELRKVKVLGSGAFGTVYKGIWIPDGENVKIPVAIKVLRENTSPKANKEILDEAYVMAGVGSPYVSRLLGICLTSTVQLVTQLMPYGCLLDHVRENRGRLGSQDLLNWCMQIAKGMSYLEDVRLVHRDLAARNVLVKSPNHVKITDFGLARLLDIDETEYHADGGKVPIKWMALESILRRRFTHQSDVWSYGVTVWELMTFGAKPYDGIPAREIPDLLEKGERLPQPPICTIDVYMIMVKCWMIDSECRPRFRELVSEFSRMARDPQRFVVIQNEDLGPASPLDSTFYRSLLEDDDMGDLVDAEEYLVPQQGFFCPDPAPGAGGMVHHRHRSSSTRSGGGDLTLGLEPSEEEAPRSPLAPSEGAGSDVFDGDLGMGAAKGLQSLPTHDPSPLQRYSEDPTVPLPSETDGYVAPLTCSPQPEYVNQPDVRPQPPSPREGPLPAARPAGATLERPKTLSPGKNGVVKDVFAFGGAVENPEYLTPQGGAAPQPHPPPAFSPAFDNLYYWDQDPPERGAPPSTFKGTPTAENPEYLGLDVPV

[3] = SK-BR-3 cell growth inhibitors, pilot screen, 24 h, human (AID 572;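 active means viability at or below 10% of carrier control in both of two separate runs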;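 further: compound exposure lasted between 18 and 24 h rather than exactly 24 h; 100% = carrier-treated control wells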); conditions: SK-BR-3 viability, CellTiter-Glo luminescence, at 10 µM, stronger effect = lower value
[4] = HUVEC growth inhibition – cell-based, human, primary screen (AID 575;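 active means viability at or below 30% in both replicate assays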;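 further: 100% = median of untreated cell wells with 0.1% DMSO on each plate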); conditions: HUVEC proliferation, CellTiter-Glo luminescence, 72 h; at 10 µM; stronger effect = lower value
How it was run: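 System: primary human umbilical vein endothelial cells; Quantity: 1250 endothelial cells in each well; Buffer or medium: supplemented EBM, 2% fetal bovine serum; Doses: one dose, 10 µM final, 0.1% DMSO; Incubation: 72 h compound incubation; Technique: ATP-based CellTiter-Glo luminescent read; Evaluation: percent of median DMSO-control luminescence; Controls: vehicle and MePR control wells.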

[5] = growth inhibitors of H69AR lung tumor, primary screen, human, duplicate replicates (AID 580); conditions: H69AR lung tumor cells viability, ATP luminescence, 72 h; at 10 µM; stronger effect = lower value;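 further: 100% = mean luminescence of untreated wells and 0% = no signal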
[6] = reversal of MRP1-mediated doxorubicin resistance, pilot screen, H69AR cells, doxorubicin co-treatment (AID 601;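 active means viability loss from added drug above about 55%, and viability with drug at most 40%, in both replicates, limit read from the data, passing the limit was not always enough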); conditions: CellTiter-Glo, 72 h, at 10 µM; for differential viability (reversal): stronger effect = higher value
[7] = 384-well plate pilot, post-Golgi transport modulator project, inhibition of yeast transport mutant growth (AID 636; in the data active means inhibition above about 31%); conditions: absorbance 615 nm, about 18 h, stronger effect = higher value
[8] = growth suppression of yeast trafficking mutant, preliminary HTS, modulators of trafficking downstream of Golgi apparatus project, 1536-format plate, OD 615 nm (AID 637; in the data active means inhibition above about 30%); conditions: yeast transport mutant growth, absorbance 615 nm, 18 h; stronger effect = higher value
[9] = H69AR cells + 2 uM doxorubicin, measured here: viability with 2 uM doxorubicin, stronger effect = lower value
[10] = H69AR cells, compound alone cytotoxicity

| SMILES | viability [1] [%] | Her2 level [2] | viability [3] | viability [4] | viability [5] | differential viability (reversal) ([6]; H69AR cells + 2 uM doxorubicin) | viability [6, 9] [%] | viability [6, 10] [%] | inhibition [7] | inhibition [8] |
| --- | --- | --- | --- | --- | --- | --- | --- | --- | --- | --- |
| Nn1c(SCC(=O)Nc2ccc(Oc3ccccc3)cc2)nnc1C1CC1 | 98.5 | 100% (inactive) | 98.5% (inactive) | 69.1% (inactive) | 75.7% (inactive) | -9.75% (inactive) | 85.4 | 75.7 | -5.6% (inactive) | -12.1% (inactive) |
| FC(F)(F)c1nnc2ccc(NCn3nnc4ccccc43)nn12 | 102 | 89.5% (inactive) | 102% (inactive) | 83.1% (inactive) | 92.9% (inactive) | 4.94% (inactive) | 88 | 92.9 | -4.61% (inactive) | -1.75% (inactive) |
| CCOC(=O)c1sc(C)c2c(=O)n(CC)nnc12 | 94 | 111% (inactive) | 94% (inactive) | 98.3% (inactive) | 103% (inactive) | 1.48% (inactive) | 102 | 103 | -4% (inactive) | -9.52% (inactive) |
| CCOc1ccccc1NC(=O)N1CCCC1C(=O)Nc1nnc(CC)s1 (stereo not given) | 94 | 88% (inactive) | 94% (inactive) | 89.7% (inactive) | 109% (inactive) | 20% (inactive) | 88.8 | 109 | -5.95% (inactive) | -0.83% (inactive) |
| COc1ccc(C2/C(=C(/O)c3ccccc3)C(=O)C(=O)N2C)cc1 (stereo not given) | 102 | 83.5% (inactive) | 102% (inactive) | 107% (inactive) | 101% (inactive) | 3% (inactive) | 98.1 | 101 | -7.84% (inactive) | 1.97% (inactive) |
| CCCCP(=O)(CCCC)Cc1ccccc1O | 99.5 | 104% (inactive) | 99.5% (inactive) | 103% (inactive) | 97.1% (inactive) | 7.29% (inactive) | 89.8 | 97.1 | -5.32% (inactive) | -6.07% (inactive) |
| CC1=C(C)C(=O)NC(Nc2nc(C)c3cc(C)cc(C)c3n2)N1 (stereo not given) | 120 | 79.5% (inactive) | 120% (inactive) | 10.6% (active) | 17.2% (active) | 6.29% (inactive) | 10.9 | 17.2 | -3.59% (inactive) | -3% (inactive) |
| CC(C)Cn1c(CN2CCCCC2C)nc2c1c(=O)n(C)c(=O)n2C (stereo not given) | 88.5 | 91.5% (inactive) | 88.5% (inactive) | 109% (inactive) | 94.2% (inactive) | 16.7% (inactive) | 77.6 | 94.2 | -5.73% (inactive) | -3.61% (inactive) |
| CCOC(=O)c1c(C)n(C)c2ccc(OC)c(NC(=O)CCN3CCSCC3)c12 | 122 | 91.5% (inactive) | 122% (inactive) | 96.7% (inactive) | 83.5% (inactive) | -1.65% (inactive) | 85.1 | 83.5 | -2.89% (inactive) | -2.74% (inactive) |
| COc1cccc(C2C(C#N)=C(N)OC3=C2C(=O)CCC3)c1OC(=O)c1ccco1 (stereo not given) | 106 | 84% (inactive) | 106% (inactive) | 83.6% (inactive) | 99.7% (inactive) | 13.1% (inactive) | 86.6 | 99.7 | -4.53% (inactive) | 3.71% (inactive) |
| CCOc1cc2[nH]c(=O)n(CCCCC(=O)N3CCCCCC3)c(=O)c2cc1OCC | 90 | 87.5% (inactive) | 90% (inactive) | 91.6% (inactive) | 76.8% (inactive) | 2.38% (inactive) | 74.4 | 76.8 | -3.29% (inactive) | -0.36% (inactive) |
| CC(C)(C)Cc1nc(-c2ccccn2)no1 | 95.5 | 114% (inactive) | 95.5% (inactive) | 88.4% (inactive) | 100% (inactive) | 7.35% (inactive) | 92.9 | 100 | -1.82% (inactive) | -3.67% (inactive) |
| O=C(NC12CC3CC(CC(C3)C1)C2)C1CCCN1C(=O)NC1CCCCC1 (stereo not given) | 102 | 113% (inactive) | 102% (inactive) | 108% (inactive) | 92.6% (inactive) | 16.5% (inactive) | 76.2 | 92.6 | -6.62% (inactive) | 1.5% (inactive) |
| Nc1nc(N)nc(-c2ccccc2)n1 | 97.5 | 106% (inactive) | 97.5% (inactive) | 107% (inactive) | 99.8% (inactive) | 4.35% (inactive) | 95.4 | 99.8 | -1.05% (inactive) | -0.16% (inactive) |
| CC1C(c2ccccc2)N(C)CCC12NC(=O)NC2=O (stereo not given) | 89 | 95.5% (inactive) | 89% (inactive) | 96.9% (inactive) | 98.2% (inactive) | 13% (inactive) | 85.2 | 98.2 | -5.33% (inactive) | -9.02% (inactive) |
| CC1=CC2=C(OC1N(C)C)c1cccc3cccc(c13)C2=O (stereo not given) | 106 | 65% (inactive) | 106% (inactive) | 83% (inactive) | 78.5% (inactive) | -0.375% (inactive) | 78.9 | 78.5 | 2.21% (inactive) | 6.17% (inactive) |
| CCCC(=O)Nc1ccccc1-c1nnn(CC(=O)Nc2ccc(OCC)cc2)n1 | 108 | 87% (inactive) | 108% (inactive) | 62% (inactive) | 89.1% (inactive) | -8.82% (inactive) | 97.9 | 89.1 | 1.82% (inactive) | -4.75% (inactive) |
| Cc1nc2ccccc2c(=O)n1CC(=O)N1CCOCC1 | 120 | 90.5% (inactive) | 120% (inactive) | 107% (inactive) | 90.4% (inactive) | -9.46% (inactive) | 99.8 | 90.4 | 0.67% (inactive) | -4.35% (inactive) |
| COCCn1c(SCC(=O)Nc2cccc(OC)c2)nnc1-c1ccc(Cl)cc1 | 98.5 | 71.5% (inactive) | 98.5% (inactive) | 97% (inactive) | 84.1% (inactive) | -5.18% (inactive) | 89.3 | 84.1 | -6.4% (inactive) | 0.98% (inactive) |
| Cc1ccc(C2Nc3ccccc3-c3nc4ccccc4n32)o1 (stereo not given) | 97 | 89.5% (inactive) | 97% (inactive) | 54.4% (inactive) | 38.3% (active) | -18.1% (inactive) | 56.4 | 38.3 | -1.37% (inactive) | 4.44% (inactive) |
| CCOc1ccc(S(=O)(=O)Nc2cccc(Cl)c2)cc1 | 86 | 74.5% (inactive) | 86% (inactive) | 50.7% (inactive) | 18.8% (active) | -41.9% (inactive) | 60.7 | 18.8 | -5.07% (inactive) | -3.28% (inactive) |
| COc1ccc2c(C(=O)CN(C)C3CCCCC3)c[nH]c2c1 | 115 | 72.5% (inactive) | 115% (inactive) | 92.3% (inactive) | 64.7% (inactive) | -10.2% (inactive) | 74.9 | 64.7 | -0.92% (inactive) | -0.81% (inactive) |
| COc1ccc(C(=O)NCCn2ccc3ccccc32)cc1 | 126 | 97% (inactive) | 126% (inactive) | 111% (inactive) | 92.5% (inactive) | 8.59% (inactive) | 84 | 92.5 | -5.6% (inactive) | 0.16% (inactive) |
| CCOC(=O)CSC1=C(C#N)C(=O)NC2(CCCCC2)S1 | 108 | 106% (inactive) | 108% (inactive) | 100% (inactive) | 108% (inactive) | 12.1% (inactive) | 95.9 | 108 | -6.16% (inactive) | -5.24% (inactive) |
| CCCCn1nnc(NC(=O)Cc2ccc(Cl)cc2)n1 | 112 | 134% (inactive) | 112% (inactive) | 106% (inactive) | 90% (inactive) | 17.9% (inactive) | 72.1 | 90 | -3.9% (inactive) | -3.5% (inactive) |
| CCCCCn1c(N2CCN(Cc3ccccc3)CC2)nc2c1c(=O)[nH]c(=O)n2C | 110 | 78% (inactive) | 110% (inactive) | 93.3% (inactive) | 76.9% (inactive) | 23.7% (inactive) | 53.2 | 76.9 | -6.67% (inactive) | -2.46% (inactive) |
| COc1cccc(C(=O)CN2CCC(NC(=O)NC3CCCCC3)CC2)c1 | 92 | 101% (inactive) | 92% (inactive) | 102% (inactive) | 98.1% (inactive) | 6.55% (inactive) | 91.5 | 98.1 | -5.79% (inactive) | -2% (inactive) |
| Cc1cc(NC(=O)Cn2cnc3c2c(=O)n(C)c(=O)n3C)n(-c2ccccc2)n1 | 116 | 93% (inactive) | 116% (inactive) | 117% (inactive) | 108% (inactive) | 8.22% (inactive) | 99.3 | 108 | -7.97% (inactive) | 0.83% (inactive) |
| COc1cccc(CNc2cccc3cccnc23)c1O | 102 | 82.5% (inactive) | 102% (inactive) | 73.5% (inactive) | 78.4% (inactive) | -14.6% (inactive) | 93 | 78.4 | -3.16% (inactive) | -1.97% (inactive) |
